# Columns and labels:
# Blood [1] = test: Inhibition of LPS-induced TNFalpha production in human whole blood at 10 uM treated 1 hr before LPS challenge measured after 5 hrs by ELISA; format: functional
# Method in brief: (§1)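 Whole blood aliquots preincubated 1 h at 37 °C with test compound (10 or 100 μM solution) or DMSO vehicle, then stimulated with LPS in PBS (final 1 ng/ml). Incubated a further 5 h at 37 °C, stopped on ice 10 min. Plasma separated by centrifugation (3000 rpm, 10 min, 4 °C), stored at −70 °C. Plasma TNF-α quantified by ELISA.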
# Blood [2] = test: Inhibition of LPS-induced TNFalpha production in human whole blood at 100 uM treated 1 hr before LPS challenge measured after 5 hrs by ELISA; format: functional; method in brief: as §1
SMILES,inhibition at 10 µM (Blood [1]) [%],inhibition at 100 µM (Blood [2]) [%]
COC(=O)/C(=C/c1ccc(OC)cc1)Cn1nnnc1-c1ccncc1,8.6,12.9
COC(=O)/C(=C/c1ccccc1)Cn1nnnc1-c1ccccc1,14.6,35.1
COC(=O)/C(=C/c1ccccc1)Cn1nnnc1-c1ccncc1,18.2,67
COC(=O)/C(=C/c1ccc(OC)cc1)Cn1nnnc1-c1cccnc1,5.4,30.2
COC(=O)/C(=C/c1ccc(OC)cc1)Cn1nnnc1-c1ccccc1,22.2,46.3

# Reference: ChEMBL document CHEMBL1155213, “Solvent free synthesis of 1,5-disubstituted tetrazoles derived from Baylis Hillman acetates as potential TNF-alpha inhibitors” (2009)
